Laboratory results from PubChem BioAssay AID493037 (Johns Hopkins Ion Channel Center, 2011).
pEC50: −log10 of the molar value.

Molecular target: Potassium voltage-gated channel subfamily KQT member 2 (Rattus norvegicus) (UniProt O88943)
Assay: concentration-dependent KCNQ2 opening potency – cell-based, FluxOR thallium flux, mode of action, dose response (AID 493037)
Conditions: KCNQ2-expressing cells, FluxOR thallium flux fluorescence
How it was run: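 Test system: CHO cells expressing KCNQ2 potassium channel, loaded with FluxOR dye; Incubation: compound pre-incubation 20 min at room temperature; Measured by: thallium-flux fluorescence using FluxOR thallium-sensitive dye.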

Potassium voltage-gated channel subfamily KQT member 2 (Rattus norvegicus), sequence (O88943 whole entry, looked up): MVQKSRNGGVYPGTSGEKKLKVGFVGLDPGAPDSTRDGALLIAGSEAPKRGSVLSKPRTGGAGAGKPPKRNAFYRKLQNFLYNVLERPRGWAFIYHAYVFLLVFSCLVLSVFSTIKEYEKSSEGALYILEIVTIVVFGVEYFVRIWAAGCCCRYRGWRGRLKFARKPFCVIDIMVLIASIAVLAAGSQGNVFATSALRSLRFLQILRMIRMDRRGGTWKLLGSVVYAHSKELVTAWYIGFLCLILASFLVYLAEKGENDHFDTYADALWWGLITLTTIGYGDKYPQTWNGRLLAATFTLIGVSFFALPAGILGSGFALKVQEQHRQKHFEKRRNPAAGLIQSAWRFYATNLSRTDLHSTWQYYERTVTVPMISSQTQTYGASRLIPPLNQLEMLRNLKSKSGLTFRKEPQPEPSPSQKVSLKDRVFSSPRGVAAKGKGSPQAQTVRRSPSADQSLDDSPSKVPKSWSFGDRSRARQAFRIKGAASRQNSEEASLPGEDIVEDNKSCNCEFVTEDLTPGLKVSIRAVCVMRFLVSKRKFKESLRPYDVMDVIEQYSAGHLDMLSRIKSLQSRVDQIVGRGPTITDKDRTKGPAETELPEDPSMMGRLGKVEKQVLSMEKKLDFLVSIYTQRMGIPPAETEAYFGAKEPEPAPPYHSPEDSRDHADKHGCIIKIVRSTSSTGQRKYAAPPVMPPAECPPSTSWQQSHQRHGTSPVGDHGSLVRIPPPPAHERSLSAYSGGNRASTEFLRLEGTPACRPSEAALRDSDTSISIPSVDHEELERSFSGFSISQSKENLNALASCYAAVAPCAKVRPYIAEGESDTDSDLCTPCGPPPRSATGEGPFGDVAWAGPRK

Row | SMILES | pEC50
1 | Cc1cc(C)c(NC(=O)CC(C)(C)C)c(Cl)c1 | 5.68
2 | CCCCC(=O)Nc1c(C)cc(C)cc1Cl | 5.43
3 | Cc1cccc(C)c1NC(=O)C1CC2CCC1C2 (stereo not given) | 5.69

Compounds with a higher pEC50, results first:

Row | pEC50 | SMILES
4 | 5.98 | Cc1ccc(C)c(NC(=O)C2CC3CCC2C3)c1 (stereo not given)
5 | 6.44 | Cc1cc(C)c(NC(=O)C2CC3CCC2C3)c(C)c1 (stereo not given)
